The source made the active and inactive calls. No cut-off for these calls is given here.
Columns and labels:
Human alphaherpesvirus 2 [1] = test: Antiviral activity against Human herpesvirus 2 isolate P27 infected in African green monkey CV1 cells; type: functional, organism-based; conditions: Human alphaherpesvirus 2, isolate P27, CV-1
Procedure, shortened: (§1)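 HSV-2 (clinical swab isolates or strain 333) was grown in CV-1 cells and used as clarified supernatant. Virus was exposed to graded EGCG for 1 h in RPMI 1640 with 1% FCS, pH 7.4. Tenfold dilutions were titrated on CV-1 cells, three wells each, 5 days at 37°C, scoring CPE. TCID50 was calculated by Reed-Muench. IC99 was read graphically as 99% titer drop from the zero-concentration titer. Mean of three experiments.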

Human alphaherpesvirus 2 [2] = test: Antiviral activity against Human herpesvirus 2 isolate P12 infected in African green monkey CV1 cells; type: functional, organism-based; conditions: Human alphaherpesvirus 2, isolate P12, CV-1
Procedure, shortened: (§2)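 HSV-2 patient-swab isolates were grown as clarified CV-1 supernatants and incubated 1 h with a range of EGCG concentrations (RPMI 1640/1% FCS, pH 7.4). They were titrated on CV-1 cells from 10-fold dilutions by 5-day CPE at 37°C, with Reed-Muench TCID50. IC99 was derived graphically as 99% reduction from zero-drug titre; mean ± SD, three experiments.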

Human alphaherpesvirus 2 [3] = test: Antiviral activity against Human herpesvirus 2 isolate P22 infected in African green monkey CV1 cells; type: functional, organism-based; conditions: Human alphaherpesvirus 2, isolate P22, CV-1; procedure, shortened: as §1
Human alphaherpesvirus 2 [4] = test: Antiviral activity against Human herpesvirus 2 isolate P47 infected in African green monkey CV1 cells assessed as log reduction in viral titer at 100 uM within 20 mins; type: functional, CV-1
Procedure, shortened: (§3)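 Time course: clarified CV-1 supernatant of HSV-2 (clinical isolates or strain 333) was exposed to 100 μM EGCG for increasing times. It was then titrated by tenfold dilution on CV-1 cells, three wells per dilution, for 5 days at 37°C with CPE read-out. Reed-Muench TCID50 was compared with the untreated titer. Mean of three separate experiments.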

Human alphaherpesvirus 2 [5] = test: Antiviral activity against Human herpesvirus 2 isolate P22 infected in African green monkey CV1 cells assessed as log reduction viral titer at 50 uM; type: functional, CV-1; procedure, shortened: as §1
Human alphaherpesvirus 2 [6] = test: Antiviral activity against Human herpesvirus 2 isolate P2 infected in African green monkey CV1 cells assessed as log reduction in viral titer at 100 uM within 20 mins; type: functional, CV-1; procedure, shortened: as §3
Human alphaherpesvirus 1 [7] = test: Antiviral activity against Human herpesvirus 1 isolate P42 infected in African green monkey vero cells assessed as reduction in viral titer at 100 uM; type: functional, organism-based
Procedure, shortened: (§4)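 Laboratory HSV-1 F1 or patient-swab HSV-1 isolates were prepared as clarified Vero supernatants. They were incubated 1 h with a range of EGCG concentrations in RPMI 1640/1% FCS at pH 7.4. Titres were determined on Vero cells by 5-day CPE endpoint (Reed-Muench). IC99 was read graphically as 99% titre drop from untreated; mean ± SD, three experiments.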

Human alphaherpesvirus 1 [8] = test: Antiviral activity against Human herpesvirus 1 F1 infected in African green monkey vero cells assessed as log reduction in viral titer at 100 uM; type: functional
Procedure, shortened: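 HSV-1 F1 was grown in Vero cells and the clarified supernatant was incubated with 100 μM EGCG for 60 min at 37°C in RPMI 1640/1% FCS, pH 7.4. Titre was then measured on Vero cells from 10-fold dilutions, three wells per dilution, over 5 days at 37°C by CPE. TCID50 was calculated by Reed-Muench; three separate experiments.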

Human alphaherpesvirus 1 [9] = test: Binding affinity to Envelope glycoprotein D in Human herpesvirus 1 F1 assessed as macromolecular complex formation by SDS-PAGE
Procedure, shortened: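 Purified HSV-1 gB or gD (500 to 700 μg/ml) was incubated with EGCG (250 μg/ml; 545 μM) in 0.1 M potassium phosphate, pH 7.0, at 35°C for 24 h. Products were denatured at 50°C for 15 min in sample buffer and run on 6.5% SDS-PAGE. Bands were stained with Coomassie blue to detect higher-molecular-weight complexes.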

Human alphaherpesvirus 1 [10] = test: Antiviral activity against Human herpesvirus 1 isolate P32 infected in African green monkey vero cells assessed as log reduction in viral titer at 100 uM within 10 mins; type: functional
Procedure, shortened: (§5)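 In the time course, HSV-1 clinical isolates (clarified Vero supernatants) were exposed to 100 μM EGCG for varying times up to 60 min. Residual infectivity was then titrated on Vero cells by 5-day CPE endpoint with Reed-Muench calculation. Mean ± SD of three separate experiments.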

Human alphaherpesvirus 1 [11] = test: Antiviral activity against Human herpesvirus 1 isolate P38 infected in African green monkey vero cells assessed as reduction in viral titer at 100 uM; type: functional, organism-based; procedure, shortened: as §4
Human alphaherpesvirus 1 [12] = test: Antiviral activity against Human herpesvirus 1 isolate P25 infected in African green monkey vero cells assessed as log reduction in viral titer at 100 uM after 30 mins; type: functional; procedure, shortened: as §5
Human alphaherpesvirus 2 [13] = test: Antiviral activity against Human herpesvirus 2 isolate P47 infected in African green monkey CV1 cells assessed as log reduction in viral titer at 12.5 uM; type: functional, CV-1; procedure, shortened: as §1
Human alphaherpesvirus 2 [14] = test: Antiviral activity against Human herpesvirus 2 isolate P2 infected in African green monkey CV1 cells; type: functional, organism-based; conditions: Human alphaherpesvirus 2, isolate P2, CV-1; procedure, shortened: as §2
Human alphaherpesvirus 2 [15] = test: Antiviral activity against Human herpesvirus 2 isolate P47 infected in African green monkey CV1 cells assessed as log reduction viral titer at 50 uM; type: functional, CV-1; procedure, shortened: as §1
Human alphaherpesvirus 1 [16] = test: Antiviral activity against Human herpesvirus 1 isolate P42 infected in African green monkey vero cells assessed as log reduction in viral titer at 100 uM after 30 mins; type: functional; procedure, shortened: as §5
Human alphaherpesvirus 1 [17] = test: Antiviral activity against Human herpesvirus 1 isolate P25 infected in African green monkey vero cells assessed as log reduction in viral titer at 100 uM after 40 to 60 mins; type: functional; procedure, shortened: as §5
Human alphaherpesvirus 2 [18] = test: Antiviral activity against Human herpesvirus 2 strain 333 strain 333 infected in African green monkey CV-1 cells; type: functional, cell-based; conditions: Human alphaherpesvirus 2, strain 333, CV-1; procedure, shortened: as §1
Human alphaherpesvirus 1 [19] = test: Antiviral activity against Human herpesvirus 1 isolate P56 infected in African green monkey vero cells assessed as reduction in viral titer at 100 uM; type: functional, organism-based; procedure, shortened: as §4
Human alphaherpesvirus 2 [20] = test: Antiviral activity against Human herpesvirus 2 isolate P27 infected in African green monkey CV1 cells assessed as log reduction viral titer at 50 uM; type: functional, CV-1; procedure, shortened: as §1
Human alphaherpesvirus 1 [21] = test: Antiviral activity against Human herpesvirus 1 isolate P32 infected in African green monkey vero cells assessed as reduction in viral titer; type: functional, organism-based; conditions: Human alphaherpesvirus 1, isolate P32, Vero; procedure, shortened: as §4
Human alphaherpesvirus 1 [22] = test: Antiviral activity against Human herpesvirus 1 isolate P56 infected in African green monkey vero cells assessed as reduction in viral titer; type: functional, organism-based; conditions: Human alphaherpesvirus 1, isolate P56, Vero; procedure, shortened: as §4
Human alphaherpesvirus 1 [23] = test: Antiviral activity against Human herpesvirus 1 isolate P15 infected in African green monkey vero cells assessed as log reduction in viral titer at 50 uM; type: functional; procedure, shortened: as §4
Human alphaherpesvirus 1 [24] = test: Antiviral activity against Human herpesvirus 1 isolate P15 infected in African green monkey vero cells assessed as log reduction in viral titer at 100 uM after 30 mins; type: functional; procedure, shortened: as §5
Human alphaherpesvirus 2 [25] = test: Antiviral activity against Human herpesvirus 2 isolate P47 infected in African green monkey CV1 cells assessed as log reduction in viral titer at 100 uM within 10 mins; type: functional, CV-1; procedure, shortened: as §3
Human alphaherpesvirus 2 [26] = test: Antiviral activity against Human herpesvirus 2 isolate P2 infected in African green monkey CV1 cells assessed as log reduction in viral titer at 100 uM within 10 mins; type: functional, CV-1
Procedure, shortened: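 HSV-2 clinical isolates from clarified CV-1 supernatants were held with 100 μM EGCG for timed intervals, from 10 min onward. Surviving virus was titrated on CV-1 cells by 10-fold dilution and 5-day CPE scoring, with TCID50 by Reed-Muench. Values are mean ± SD, three experiments.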

## O=C(O[C@@H]1Cc2c(O)cc(O)cc2O[C@@H]1c1cc(O)c(O)c(O)c1)c1cc(O)c(O)c(O)c1 [EPIGALOCATECHIN GALLATE]
Human alphaherpesvirus 2 [1]
  IC99: 12.1 µM
Human alphaherpesvirus 2 [2]
  IC99: 12.5 µM
Human alphaherpesvirus 2 [3]
  IC99: 12.5 µM
Human alphaherpesvirus 2 [4]
  FC: 3
Human alphaherpesvirus 2 [5]
  FC: >4
Human alphaherpesvirus 2 [6]
  FC: 3
Human alphaherpesvirus 1 [7]
  Activity: Active
Human alphaherpesvirus 1 [8]
  FC: >=3
Human alphaherpesvirus 1 [9]
  Activity: Active
Human alphaherpesvirus 1 [10]
  FC: 2
Human alphaherpesvirus 1 [11]
  Activity: Active
Human alphaherpesvirus 1 [12]
  FC: 2
Human alphaherpesvirus 2 [13]
  FC: >=2
Human alphaherpesvirus 2 [14]
  IC99: 12.3 µM
Human alphaherpesvirus 2 [15]
  FC: >4
Human alphaherpesvirus 1 [16]
  FC: 2
Human alphaherpesvirus 1 [17]
  FC: 3
Human alphaherpesvirus 2 [18]
  IC99: 25 µM
Human alphaherpesvirus 1 [19]
  Activity: Active
Human alphaherpesvirus 2 [20]
  FC: >4
Human alphaherpesvirus 1 [21]
  IC99: 16 µM
Human alphaherpesvirus 1 [22]
  IC99: 18.3 µM
Human alphaherpesvirus 1 [23]
  FC: 2
Human alphaherpesvirus 1 [24]
  FC: 2
Human alphaherpesvirus 2 [25]
  FC: 2
Human alphaherpesvirus 2 [26]
  FC: 2
